Several values for one entry are separate records, joined by “and”; a condition that tells them apart may be missing. Equal values may be shown once.
Assays:
[1] = molecular target: T1, Sterol O-acyltransferase 1 (Rattus norvegicus, UniProt O70536); experiment: Inhibitory activity against acyl coenzyme A:cholesterol acyltransferase in rat microsomes; design: species or system Microsome
T1 sequence (O70536 whole entry): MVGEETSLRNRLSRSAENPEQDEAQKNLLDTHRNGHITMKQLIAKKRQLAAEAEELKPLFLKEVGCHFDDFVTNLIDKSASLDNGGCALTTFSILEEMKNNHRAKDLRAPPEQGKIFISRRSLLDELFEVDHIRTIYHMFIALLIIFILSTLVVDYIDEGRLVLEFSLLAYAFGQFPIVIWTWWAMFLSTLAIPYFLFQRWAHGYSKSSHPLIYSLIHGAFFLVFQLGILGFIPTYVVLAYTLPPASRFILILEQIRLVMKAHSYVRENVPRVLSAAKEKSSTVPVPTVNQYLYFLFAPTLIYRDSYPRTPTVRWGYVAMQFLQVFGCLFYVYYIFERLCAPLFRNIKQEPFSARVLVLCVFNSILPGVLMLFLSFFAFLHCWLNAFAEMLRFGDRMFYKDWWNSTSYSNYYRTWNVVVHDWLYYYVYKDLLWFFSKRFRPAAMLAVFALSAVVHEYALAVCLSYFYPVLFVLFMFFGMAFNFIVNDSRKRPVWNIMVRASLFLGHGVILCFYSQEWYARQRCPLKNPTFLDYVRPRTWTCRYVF
In short: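 Rat intestinal mucosal microsomes (male Sprague–Dawley, 6 weeks), 0.2 mg protein preincubated at 37 °C for 15 min in 0.154 M phosphate buffer with fatty-acid-free BSA and compound in DMSO; cholesteryl ester formation from [1-14C]oleoyl-CoA and endogenous cholesterol by scintillation counting. IC50 from inhibition curves.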

[2] = molecular target: T2, Sterol O-acyltransferase 1 (Rattus norvegicus) (UniProt O70536); experiment: Inhibitory activity against acyl coenzyme A:cholesterol acyltransferase at 10 e-6 M in rat microsomes; settings: Microsome
T2 sequence (whole entry): T1 sequence (O70536 whole entry)
In short: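 Intestinal mucosal microsomes from male 6-week-old Sprague–Dawley rats (100800g pellet); 0.2 mg protein preincubated 15 min at 37 °C in 0.154 M phosphate buffer with fatty-acid-free BSA, compound in DMSO added before preincubation at 1 μM final. Labeled cholesteryl ester from [1-14C]oleoyl-CoA and endogenous cholesterol, scraped and scintillation counted; % inhibition.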

Cricetinae gen. sp. [3] = experiment: Plamsa cholesterol leval was measured in hamsters at 0.0001% cholesterol diet as a dietary admixture; format: functional, organism-based
In short: (§1)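 Male Golden hamsters, 10 weeks old, were fed either a stock diet or a cholesterol diet. The compound was mixed into the diet at 0.0001%, 0.0003% or 0.001% and given for 14 days. Animals were housed individually at 23 ± 1 °C and were not fasted. Blood was taken from the orbital sinus, and plasma cholesterol was measured enzymatically.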

Cricetinae gen. sp. [4] = experiment: Plamsa cholesterol leval was measured in hamsters at 0.001% cholesterol diet as a dietary admixture; format: functional, organism-based; in short: as §1
Cricetinae gen. sp. [5] = experiment: Plamsa cholesterol leval was measured in hamsters at 0.0003% cholesterol diet as a dietary admixture; settings: Mesocricetus auratus

| SMILES | IC50 [1] [µM] | inhibition [2] [%] | Plasma cholesterol (Cricetinae gen. sp. [3]) | Plasma cholesterol (Cricetinae gen. sp. [4]) | Plasma cholesterol (Cricetinae gen. sp. [5]) [mg/dL] |
| --- | --- | --- | --- | --- | --- |
| O=C(Nc1ccc(F)cc1F)Nc1cnc2ccc(Cl)cc2c1-c1ccc(Cl)cc1 | 0.534 | 77 | – | – | – |
| O=C(Nc1ccc(F)cc1F)Nc1cnc2ccc(Cl)cc2c1-c1ccccc1 | 0.215 | 88.3 | – | – | – |
| O=C(Nc1ccc(F)cc1F)Nc1cnc2ccc(Cl)cc2c1-c1ccccc1Cl | 0.0212 | 98 | – | – | – |
| Cc1cc(C)c2nc(C)c(NC(=O)Nc3ccc(F)cc3F)c(-c3ccccc3Cl)c2c1 | – | 85.4 | – | – | – |
| O=C(Nc1ccc(F)cc1F)Nc1cnc2ccc(C(F)(F)F)cc2c1-c1ccccc1 | – | 90.1 | – | – | – |
| COc1ccc(NC(=O)Nc2cnc3ccc(Cl)cc3c2-c2ccccc2)c(OC)c1 | 0.864 | 47.6 | – | – | – |
| Cc1cc2ncc(NC(=O)Nc3ccc(F)cc3F)c(-c3ccccc3Cl)c2cc1C | 0.0058 | 99.6 | 169 mg/dL and 279 mg/dL | 95 mg/dL and 213 mg/dL | 245 |
| CCc1ccc2ncc(NC(=O)Nc3ccc(F)cc3F)c(-c3ccccc3Cl)c2c1 | 0.014 | 99.2 | – | – | – |
| Cc1cc(Cl)c2ncc(NC(=O)Nc3ccc(F)cc3F)c(-c3ccccc3Cl)c2c1 | 0.0089 | 97.6 | – | – | – |
| O=C(Nc1ccccc1)Nc1cnc2ccc(Cl)cc2c1-c1ccccc1 | > 1 | 5 | – | – | – |
| CSc1ccc2ncc(NC(=O)Nc3ccc(F)cc3F)c(-c3ccccc3)c2c1 | – | 87.8 | – | – | – |
| O=C(Nc1ccc(Cl)cc1)Nc1cnc2ccc(Cl)cc2c1-c1ccccc1 | 1.3 | 51.5 | – | – | – |
| Cc1cc(C)c2ncc(NC(=O)Nc3c(F)cc(F)cc3F)c(-c3ccccc3Cl)c2c1 | 0.015 | 97.3 | – | – | – |
| O=C(Nc1ccc(F)cc1F)Nc1cnc2ccc(Br)cc2c1-c1ccccc1 | – | 85.5 | – | – | – |
| Cc1ccc2ncc(NC(=O)Nc3ccc(F)cc3F)c(-c3ccccc3)c2c1 | – | 84.5 | – | – | – |
| Cc1cc2c(-c3ccccc3C)c(NC(=O)Nc3ccc(F)cc3F)cnc2cc1Cl | 0.0093 | 98.6 | – | – | – |
| CN(C(=O)Nc1cnc2ccc(Cl)cc2c1-c1ccccc1)c1ccc(F)cc1F | > 1 | 9.4 | – | – | – |
| Cc1cc(C)c2ncc(NC(=O)Nc3ccc(F)cc3F)c(-c3ccccc3Cl)c2c1 | 0.0092 | 98.9 | – | – | – |

| SMILES | IC50 [1] [µM] | inhibition [2] [%] | Plasma cholesterol (Cricetinae gen. sp. [3]) | Plasma cholesterol (Cricetinae gen. sp. [4]) | Plasma cholesterol (Cricetinae gen. sp. [5]) [mg/dL] |
| --- | --- | --- | --- | --- | --- |
| Cc1ccccc1-c1c(NC(=O)Nc2ccc(F)cc2F)cnc2ccc(Cl)cc12 | 0.0287 | 97.2 | – | – | – |
| COc1ccc(-c2c(NC(=O)Nc3ccc(F)cc3F)cnc3ccc(Cl)cc23)cc1 | 0.121 | 92.7 | – | – | – |
| Cc1ccc2ncc(NC(=O)Nc3ccc(F)cc3F)c(-c3ccccc3Cl)c2c1 | 0.0168 | 98.5 | – | – | – |
| Cc1cccc2ncc(NC(=O)Nc3ccc(F)cc3F)c(-c3ccccc3Cl)c12 | 0.149 | 87.3 | – | – | – |
| O=C(Nc1ccc(F)cc1F)Nc1cnc2ccccc2c1-c1ccccc1Cl | 0.125 | 91.8 | – | – | – |
| CC(C)c1ccc2ncc(NC(=O)Nc3ccc(F)cc3F)c(-c3ccccc3)c2c1 | – | 91.6 | – | – | – |
| COc1ccccc1-c1c(NC(=O)Nc2ccc(F)cc2F)cnc2ccc(Cl)cc12 | 0.024 | 98.2 | – | – | – |
| O=C(Nc1ccc(F)cc1F)Nc1cnc2ccc(Cl)cc2c1-c1cccc(Cl)c1 | 0.0906 | 88.5 | – | – | – |
| Cc1cc(Cl)cc2c(-c3ccccc3Cl)c(NC(=O)Nc3ccc(F)cc3F)cnc12 | 0.012 | 97.6 | – | – | – |
| Cc1ccc(-c2c(NC(=O)Nc3ccc(F)cc3F)cnc3ccc(Cl)cc23)cc1 | 0.16 | 87.4 | – | – | – |
| O=C(Nc1ccc(F)cc1)Nc1cnc2ccc(Cl)cc2c1-c1ccccc1 | 0.8 | 66.5 | – | – | – |
| CCCCN(C(=O)Nc1ccc(F)cc1F)c1cnc2ccc(Cl)cc2c1-c1ccccc1 | – | 61.6 | – | – | – |
| CC(C)c1ccc2ncc(NC(=O)Nc3ccc(F)cc3F)c(-c3ccccc3Cl)c2c1 | 0.014 | 99.3 | – | – | – |
| O=C(Nc1ccccc1F)Nc1cnc2ccc(Cl)cc2c1-c1ccccc1 | 0.929 | 75 | – | – | – |
| Cc1cc(C)c2ncc(NC(=O)Nc3ccc(F)cc3F)c(-c3ccccc3C)c2c1 | 0.012 | 98.5 | – | – | – |
| COc1ccc2ncc(NC(=O)Nc3ccc(F)cc3F)c(-c3ccccc3)c2c1 | – | 85.9 | – | – | – |
| Cc1ccc2ncc(NC(=O)Nc3ccc(F)cc3F)c(-c3ccccc3C)c2c1 | 0.0217 | 96.9 | – | – | – |
| Cc1cc(C)c2ncc(NC(=O)Nc3c(C(C)C)cccc3C(C)C)c(-c3ccccc3Cl)c2c1 | 0.028 | 98 | – | – | – |
